Source: ChEMBL document CHEMBL1138880, “Synthesis of DNA-directed pyrrolidinyl and piperidinyl confined alkylating chloroalkylaminoanthraquinones: potential for development of tumor-selective N-oxides” (J Med Chem, 2006)
Calls of active or inactive are those of the source. The rule behind the calls is not given here.

Experiments:
[1] = system: A2780; experiment: Inhibition of A2780 cell growth; format: functional, cell-based; conditions: Homo sapiens
[2] = system: A2780; experiment: Inhibition of Doxorubicin-resistant A2780 cell growth; format: functional, cell-based; conditions: Homo sapiens
[3] = system: A2780; experiment: Inhibition of cisplatin-resistant A2780 cell growth; format: functional, cell-based; conditions: Homo sapiens
[4] = system: Nucleic Acid; experiment: Alkylation of DNA at 10 uM after 24 hrs by Taq polymerase stop assay; format: nucleic-acid assay
How it was run: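 Linearised pBR322 was treated with drug for 24 h; the screening range was 1 nM-10 µM. Treated DNA was extended with labelled SRM primer and Taq polymerase over 30 cycles (95 °C 1 min, 58 °C 1 min, 74 °C). Products were run on a denaturing gel in TBE at 55 °C with mechlorethamine and untreated DNA, then autoradiographed to map guanine alkylation sites.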

[5] = system: Nucleic Acid; experiment: Ability to interstand cross-link DNA upto 100 uM by agarose gel cross-link assay; format: nucleic-acid assay
How it was run: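 Agarose gel interstrand cross-link assay on linearised, 5′-end 32P-labelled pBR322 in TEOA buffer at 37 °C. Drug was tested across concentrations up to 100 µM and times up to 24 h. DNA was strand-separated at 95 °C, then run on 0.8% agarose and autoradiographed.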

[6] = system: A2780; experiment: Resistance factor, IC50 for A2780 AD cells/ IC50 for A2780 cells; format: functional, Homo sapiens
[7] = system: A2780; experiment: Resistance factor, IC50 for A2780/cp70 cells/ IC50 for A2780 cells; format: functional, Homo sapiens
[8] = system: Nucleic Acid; experiment: Induction of DNA unwinding by agarose gel based supercoiled plasmid pBR322 DNA mobility assay; format: nucleic-acid assay
How it was run: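 Circular supercoiled pBR322 (250 ng) with compound in reaction buffer (Tris-HCl pH 7.9, NaCl, KCl, MgCl2, EDTA, BSA, ATP), 30 °C for 15 min; stopped, run on 0.8% agarose in 1× TAE at 100 V for 3 h, EtBr-stained 30 min, visualized under UV.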

[9] = system: Panel NCI-60 (60 carcinoma cell lines); experiment: Cytotoxicity against NCI60 cell line; format: functional; conditions: Homo sapiens
[10] = system: Nucleic Acid; experiment: Ability to interstand cross-link DNA by agarose gel cross-link assay; format: nucleic-acid assay
How it was run: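 Linearised, 5′-end 32P-labelled pBR322 DNA (~100 ng) incubated with drug (0.01-10 µM final) in TEOA buffer at 37 °C for 1 h, then stopped. DNA was precipitated, heat-denatured in strand separation buffer (95 °C, 2 min), run on 0.8% agarose at 40 V overnight and autoradiographed. Cross-linked DNA was quantified by densitometry as the mean of three replicates.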

Compound | IC50 [1] | IC50 [2] | IC50 [3] | Activity [4] | Activity [5] | Ratio IC50 [6] | Ratio IC50 [7] | Activity [8] | GI50 [9] | Activity [10]
O=C1c2ccccc2C(=O)c2c(NCCN3CCCC3CCl)cccc21 (stereo not drawn) | > 1000 nM | > 1000 nM | > 1000 nM |  |  |  |  |  |  | 
O=C1c2c(O)ccc(O)c2C(=O)c2c(NCCN3CCCC(CCl)C3)ccc(NCCN3CCCC(CCl)C3)c21 (stereo not drawn) | > 1000 nM | > 1000 nM | > 1000 nM | inactive | inactive |  |  |  |  | 
CN(C)CCNc1ccc(NCCN2CCC(Cl)CC2)c2c1C(=O)c1c(O)ccc(O)c1C2=O | 576 nM | 426 nM | 535 nM | inactive |  | 0.7 | 0.9 |  |  | 
O=C1c2ccccc2C(=O)c2c(NCCN3CCCC3CO)cccc21 (stereo not drawn) | > 1000 nM | > 1000 nM | > 1000 nM |  |  |  |  |  |  | 
O=C1c2c(O)ccc(O)c2C(=O)c2c(NCC[N+]3([O-])CCCCC3CCl)ccc(NCC[N+]3([O-])CCCCC3CCl)c21 (stereo not drawn) | > 1000 nM | > 1000 nM | > 1000 nM |  |  |  |  | inactive |  | 
CN(C)CCNc1ccc(NCCN2CCCCC2CCl)c2c1C(=O)c1c(O)ccc(O)c1C2=O (stereo not drawn) | 40 nM | 91 nM | 69 nM |  |  | 2.3 | 1.7 |  |  | 
CN(C)CCNc1ccc(NCCN2C(CCl)CCCC2CCl)c2c1C(=O)c1c(O)ccc(O)c1C2=O (stereo not drawn) | 24 nM | 106 nM | 357 nM |  |  | 4.4 | 14.9 |  |  | 
O=C1c2c(O)ccc(O)c2C(=O)c2c(NCCN3CCCCC3)ccc(NCCN3CCCCC3)c21 | > 1000 nM | > 1000 nM | > 1000 nM |  |  |  |  |  |  | 
CN(C)CCNc1ccc(NCCN2CCCC2CCl)c2c1C(=O)c1c(O)ccc(O)c1C2=O (stereo not drawn) | 29 nM | 292 nM | 79 nM |  |  | 10.1 | 2.7 |  | 96 nM | 
CN(C)CCNc1ccc(NCCN2CCC(Cl)C2)c2c1C(=O)c1c(O)ccc(O)c1C2=O (stereo not drawn) | 68 nM | 342 nM | 96 nM |  |  | 5 | 1.4 |  |  | 
O=C1c2c(O)ccc(O)c2C(=O)c2c(NCCN3CCCCC3CCl)ccc(NCCN3CCCCC3CCl)c21 (stereo not drawn) | 178 nM | > 1000 nM | > 1000 nM |  |  |  |  |  |  | Time-dependent effect
O=C1c2c(O)ccc(O)c2C(=O)c2c(NCCN3CCCC(CO)C3)ccc(NCCN3CCCC(CO)C3)c21 (stereo not drawn) | 70 nM | > 1000 nM | 70 nM |  |  |  | 1 |  |  | 
CN(C)CCNc1ccc(NCCN2CCCC(Cl)C2)c2c1C(=O)c1c(O)ccc(O)c1C2=O (stereo not drawn) | 9 nM | 75 nM | 63 nM |  |  | 8.3 | 7 |  | 182 nM | 
O=C1c2c(O)ccc(O)c2C(=O)c2c(NCCN3CCCCC3CO)ccc(NCCN3CCCCC3CO)c21 (stereo not drawn) | 740 nM | > 1000 nM | > 590 nM |  |  |  | 0.9 |  |  | 
COc1cccc2c1C(=O)c1c(O)c3c(c(O)c1C2=O)C[C@@](O)(C(=O)CO)C[C@@H]3O[C@H]1C[C@H](N)[C@H](O)[C@H](C)O1 [DOXORUBICIN] | 7.5 nM | 61 nM | 3 nM |  |  | 8.1 | 0.4 |  |  | 
